*1 amine or outer side, *2 acyl side, *3 side chain or, on linkers, in order; H or OH if unused. Where a SMILES comes first, the peptide text is derived from it. Bridges are numbered along the chain shown (N, C = ends). Roman numbers before positions name the chains, in order. [ ]: non-standard residue; d: D form. Actinocin(1to9) = Cc1c2oc3c(C)ccc(C(=O)[*:2])c3nc-2c(C(=O)[*:1])c(N)c1=O; NMeV = CN[C@H](C(=O)O)C(C)C; Sar = CNCC(=O)O
Columns and labels:
[1] = Cytotoxicity against human SF-767 cells assessed as viable cells after 72 hrs by MTT assay; type: functional; conditions: SF767, 72 h, read-out: LC50 (the source's name)
Procedure, shortened: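 SF767 glioblastoma cells, 2000 per well, grown 24 h, then exposed to increasing concentrations of compound for 72 h. Viable cells read by MTT with standard protocols. Media-only blank in each treatment group as background. Run in triplicate. LC50 read graphically from plots of % surviving cells against concentration.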

[2] = system: Nucleic Acid; test: Binding affinity to poly dA/dT DNA assessed as change in melting temperature by thermal denaturation assay; type: nucleic-acid assay
[3] = system: Nucleic Acid; test: Binding affinity to G/C-rich DNA oligonucleotide assessed as change in melting temperature by thermal denaturation assay; type: nucleic-acid assay
[4] = system: Nucleic Acid; test: Binding affinity to calf thymus DNA assessed as decrease in ethidium bromide fluorescence by FID assay; type: nucleic-acid assay, Bos taurus
Procedure, shortened: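 Concentration-response FID using plate conditions as in the screen (calf thymus DNA, ethidium bromide, Tris buffer). Compound added to final 0.1-50 μM, from gravimetrically prepared stocks. FD50 taken as concentration giving 50% fluorescence decrease within each compound's achievable range; maximum %F decrease measured experimentally.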

[5] = system: Nucleic Acid; test: Binding affinity to calf thymus DNA assessed as decrease in ethidium bromide fluorescence at 10 uM by HT-FID assay; type: nucleic-acid assay; conditions: Bos taurus

Row | Structure (SMILES) | CC50 [1] [µM] | ΔTm [2] [°C] | ΔTm [3] [°C] | EC50 [4] [µM] | Binding Decrease [5] [%]
1 | CCOC(=O)Cn1c(=N)n(CCOc2cccc(C)c2)c2ccccc21 | > 50 | > 45 | 0 | 7.7 | 46
2 | Cc1cccn2c(=O)c3cc(C(=O)NCCc4ccccc4)c(=N)n(CCc4ccccc4)c3nc12 | > 25 | 0 | 10 | 7.7 | 22
3 | CCc1ccc2c(C)nc(NC3=NC(C)(C)C=C(C)N3)nc2c1 | 2.6 | 10 | 0 | 7.7 | 40
4 | Cc1ccc(Nc2nc(N)nc(CN3CCC(Cc4ccccc4)CC3)n2)cc1 | 26 | > 45 | 0 | 5.5 | 32
5 | CCc1ccc(C2NCc3ccccc3-n3cccc32)cc1 (stereo not drawn) | 35 | > 45 | 0 | 9.4 | 36
6 | CC(C)c1ccc(CNCCC(c2ccccc2)c2ccco2)cc1 (stereo not drawn) | 13 | > 45 | 0 | 13.5 | 34
7 | Cn1cc(NC(=O)c2cc(NC(=O)CNC(=N)N)cn2C)cc1C(=O)NCCC(=N)N [NETROPSIN] |  | 45 | 0 | 5.1 | 32
8 | Cc1c2oc3c(C)ccc(C(=O)N[C@@H]4C(=O)N[C@H](C(C)C)C(=O)N5CCC[C@H]5C(=O)N(C)CC(=O)N(C)[C@@H](C(C)C)C(=O)O[C@@H]4C)c3nc-2c(C(=O)N[C@@H]2C(=O)N[C@H](C(C)C)C(=O)N3CCC[C@H]3C(=O)N(C)CC(=O)N(C)[C@@H](C(C)C)C(=O)O[C@@H]2C)c(N)c1=O [DACTINOMYCIN] (I: T[dV]P[Sar][NMeV] / II: T[dV]P[Sar][NMeV]; ester I:1-I:C, II:1-II:C; linker I:N-II:N via Actinocin(1to9)) |  | > 45 | 10 | 4.3 | 63
9 | CC(C)c1ccc(CNc2ccc3c(c2)ncn3C)cc1 | 10 | > 45 | 0 | 4.4 | 32
